Laboratory results taken from ChEMBL document CHEMBL1781935, “Amberlite-IRA-402 (OH) ion exchange resin mediated synthesis of indolizines, pyrrolo [1,2-a] quinolines and isoquinolines: antibacterial and antifungal evaluation of the products” (2011).
Converted amounts (≈) assume the structure as drawn. The source made the active and inactive calls. No cut-off for these calls is given here.

Assays:
Pseudomonas aeruginosa [1] = experiment: Antibacterial activity against Pseudomonas aeruginosa ATCC 27853; type: functional
Summary of the method: (§1)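 MIC by broth and agar dilution. Broth: 0.1 ml suspension (2 × 10^6 cfu/ml) in Mueller-Hinton broth with test drug at 1–1000 µg/ml, 37 °C overnight. Agar: serial drug dilutions in Mueller-Hinton agar, spot-inoculated with 2 × 10^6 cfu/spot, 37 °C for 24 h. MIC was the lowest concentration with no visible growth. Antibiotic controls were included.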

Shigella dysenteriae [2] = experiment: Antibacterial activity against Shigella dysenteriae isolate 3 at 1 to 1000 ug/ml after overnight incubation by disc diffusion method; type: functional
Klebsiella pneumoniae [3] = experiment: Antibacterial activity against Klebsiella pneumoniae isolate J/1/4; type: functional; summary of the method: as §1
Salmonella typhimurium [4] = experiment: Antibacterial activity against Salmonella Typhimurium isolate 11 at 1 to 1000 ug/ml after overnight incubation by disc diffusion method; type: functional, organism-based; settings: Salmonella enterica subsp. enterica serovar Typhimurium
Summary of the method: (§2)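 Disc diffusion on Mueller-Hinton agar. Plates seeded with 0.1 ml bacterial suspension (2 × 10^6 cfu/ml). Sterile 6 mm paper discs were impregnated with compound solutions at 1–1000 µg/ml and incubated at 37 °C overnight. Read-out was the diameter of the clear inhibition zone. Stocks were 1 mg/ml in 4% Tween 80 or 4% propylene glycol.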

Staphylococcus aureus [5] = experiment: Antibacterial activity against Staphylococcus aureus ATCC 25923; type: functional; summary of the method: as §1
Staphylococcus aureus [6] = experiment: Antibacterial activity against Staphylococcus aureus ATCC 25923 at 1 to 1000 ug/ml after overnight incubation by disc diffusion method; type: functional; summary of the method: as §2
Micrococcus luteus [7] = experiment: Antibacterial activity against Micrococcus luteus AGD1; type: functional; summary of the method: as §1
Pseudomonas aeruginosa [8] = experiment: Antibacterial activity against Pseudomonas aeruginosa ATCC 27853 at 1 to 1000 ug/ml after overnight incubation by disc diffusion method; type: functional; summary of the method: as §2
Escherichia coli [9] = experiment: Antibacterial activity against Escherichia coli ATCC 25938 at 1 to 1000 ug/ml after overnight incubation by disc diffusion method; type: functional; summary of the method: as §2
Vibrio cholerae [10] = experiment: Antibacterial activity against Vibrio cholerae isolate 7201; type: functional
Vibrio parahaemolyticus [11] = experiment: Antibacterial activity against Vibrio parahaemolyticus isolate 72016; type: functional; summary of the method: as §1
Salmonella typhi [12] = experiment: Antibacterial activity against Salmonella typhi DIRW at 1 to 1000 ug/ml after overnight incubation by disc diffusion method; type: functional
Shigella flexneri [13] = experiment: Antibacterial activity against Shigella flexneri DN13 at 1 to 1000 ug/ml after overnight incubation by disc diffusion method; type: functional; summary of the method: as §2
Enterococcus faecalis [14] = experiment: Antibacterial activity against Enterococcus faecalis isolate 29212 at 1 to 1000 ug/ml after overnight incubation by disc diffusion method; type: functional; summary of the method: as §2
Micrococcus luteus [15] = experiment: Antibacterial activity against Micrococcus luteus AGD1 at 1 to 1000 ug/ml after overnight incubation by disc diffusion method; type: functional; summary of the method: as §2
Vibrio cholerae [16] = experiment: Antibacterial activity against Vibrio cholerae isolate 7201 at 1 to 1000 ug/ml after overnight incubation by disc diffusion method; type: functional
Klebsiella pneumoniae [17] = experiment: Antibacterial activity against Klebsiella pneumoniae isolate J/1/4 at 1 to 1000 ug/ml after overnight incubation by disc diffusion method; type: functional; summary of the method: as §2
Bacillus subtilis [18] = experiment: Antibacterial activity against Bacillus subtilis UC564 at 1 to 1000 ug/ml after overnight incubation by disc diffusion method; type: functional; summary of the method: as §2
Salmonella typhimurium [19] = experiment: Antibacterial activity against Salmonella Typhimurium isolate 11; type: functional, Salmonella enterica subsp. enterica serovar Typhimurium; settings: Salmonella enterica; summary of the method: as §1
Vibrio parahaemolyticus [20] = experiment: Antibacterial activity against Vibrio parahaemolyticus isolate 72016 at 1 to 1000 ug/ml after overnight incubation by disc diffusion method; type: functional; summary of the method: as §2
Shigella dysenteriae [21] = experiment: Antibacterial activity against Shigella dysenteriae isolate 3; type: functional
Salmonella typhi [22] = experiment: Antibacterial activity against Salmonella typhi DIRW; type: functional, Salmonella enterica subsp. enterica serovar Typhi; settings: Salmonella enterica
Enterococcus faecalis [23] = experiment: Antibacterial activity against Streptococcus faecalis isolate 29212; type: functional; summary of the method: as §1
Escherichia coli [24] = experiment: Antibacterial activity against Escherichia coli ATCC 25938; type: functional; summary of the method: as §1
Shigella flexneri [25] = experiment: Antibacterial activity against Shigella flexneri DN13; type: functional; summary of the method: as §1
Bacillus subtilis [26] = experiment: Antibacterial activity against Bacillus subtilis UC564; type: functional; summary of the method: as §1
Vibrio cholerae [27] = experiment: Antibacterial activity against Vibrio cholerae isolate 720 at 1 to 1000 ug/ml after overnight incubation by disc diffusion method; type: functional
Pseudomonas aeruginosa [28] = experiment: Antibacterial activity against Pseudomonas aeruginosa ATCC 27853 at 10 to 80 ug/ml after overnight incubation by broth dilution method; type: functional, organism-based
Summary of the method: (§3)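 Bactericidal testing with double-fold drug dilutions in Mueller-Hinton broth. Tubes inoculated with 1 ml suspension (2 × 10^6 cfu/ml) and shaken at 200 rpm at 37 °C for 24 h. Drug was added at mid-logarithmic growth. Viable colony counts were taken from 1.0 ml aliquots plated on nutrient agar.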

Staphylococcus aureus [29] = experiment: Antibacterial activity against Staphylococcus aureus ATCC 25923 at 10 to 80 ug/ml after overnight incubation by broth dilution method; type: functional, organism-based; summary of the method: as §3
Escherichia coli [30] = experiment: Antibacterial activity against Escherichia coli ATCC 25938 at 10 to 80 ug/ml after overnight incubation by broth dilution method; type: functional, organism-based; summary of the method: as §3
Vibrio cholerae [31] = experiment: Antibacterial activity against Vibrio cholerae isolate 7201 at 10 to 80 ug/ml after overnight incubation by broth dilution method; type: functional, organism-based
Bacillus subtilis [32] = experiment: Antibacterial activity against Bacillus subtilis UC564 at 10 to 80 ug/ml after overnight incubation by broth dilution method; type: functional, organism-based; summary of the method: as §3
Shigella dysenteriae [33] = experiment: Antibacterial activity against Shigella dysenteriae isolate 3 at 10 to 80 ug/ml after overnight incubation by broth dilution method; type: functional, organism-based
[34] = Salmonella enterica subsp. enterica serovar Typhi

SMILES | MIC (Pseudomonas aeruginosa [1]) [µg/mL] | diameter of the inhibition zone (DIZ) (Shigella dysenteriae [2]) | MIC (Klebsiella pneumoniae [3]) [µg/mL] | diameter of the inhibition zone (DIZ) (Salmonella typhimurium [4]) | MIC (Staphylococcus aureus [5]) [µg/mL] | diameter of the inhibition zone (DIZ) (Staphylococcus aureus [6]) | MIC (Micrococcus luteus [7]) [µg/mL] | diameter of the inhibition zone (DIZ) (Pseudomonas aeruginosa [8]) | diameter of the inhibition zone (DIZ) (Escherichia coli [9]) [mm] | MIC (Vibrio cholerae [10]) [µg/mL] | MIC (Vibrio parahaemolyticus [11]) [µg/mL] | diameter of the inhibition zone (DIZ) (Shigella flexneri [13]) | diameter of the inhibition zone (DIZ) (Enterococcus faecalis [14]) | MIC (Salmonella typhimurium [19]) [µg/mL] | MIC (Shigella dysenteriae [21]) [µg/mL] | MIC (Salmonella typhi [22]) [µg/mL] | MIC (Enterococcus faecalis [23]) [µg/mL] | MIC (Escherichia coli [24]) [µg/mL] | MIC (Shigella flexneri [25]) [µg/mL] | MIC (Bacillus subtilis [26]) [µg/mL] | also measured
N#Cc1cc(C(=O)c2ccccc2)n2ccc3ccccc3c12 | 64 (≈ 216 µM) | inactive | 32 (≈ 108 µM) | inactive | 256 (≈ 864 µM) | 7.5 mm | > 500 | 9.5 mm | 8 | 32 (≈ 108 µM) | > 500 | inactive | inactive | > 500 | > 500 | > 500 | > 500 | 256 (≈ 864 µM) | > 500 | 128 (≈ 432 µM) | diameter of the inhibition zone (DIZ) (Salmonella typhi [12]; [34]): inactive; diameter of the inhibition zone (DIZ) (Micrococcus luteus [15]): inactive; diameter of the inhibition zone (DIZ) (Vibrio cholerae [16]): 11 mm; diameter of the inhibition zone (DIZ) (Klebsiella pneumoniae [17]): 11 mm; diameter of the inhibition zone (DIZ) (Bacillus subtilis [18]): 7.5 mm; diameter of the inhibition zone (DIZ) (Vibrio parahaemolyticus [20]): inactive; diameter of the inhibition zone (DIZ) (Vibrio cholerae [27]): 11 mm
CCOC(=O)c1cc2ccccn2c1C(=O)c1ccccc1 | > 500 | – | > 500 | – | > 500 | – | > 500 | – | – | > 500 | > 500 | – | – | > 500 | > 500 | > 500 | > 500 | > 500 | > 500 | > 500 | –
CCOC(=O)c1cc(C(=O)c2ccccc2)n2ccc3ccccc3c12 | 64 (≈ 186 µM) | 9.7 mm | 256 (≈ 746 µM) | inactive | 256 (≈ 746 µM) | 8.3 mm | 500 (≈ 1460 µM) | 11 mm | 11.2 | 32 (≈ 93.2 µM) | 256 (≈ 746 µM) | 7.1 mm | 7 mm | 256 (≈ 746 µM) | 128 (≈ 373 µM) | > 500 | 256 (≈ 746 µM) | 64 (≈ 186 µM) | 256 (≈ 746 µM) | 64 (≈ 186 µM) | diameter of the inhibition zone (DIZ) (Salmonella typhi [12]; [34]): inactive; diameter of the inhibition zone (DIZ) (Micrococcus luteus [15]): 8.1 mm; diameter of the inhibition zone (DIZ) (Vibrio cholerae [16]): 10.2 mm; diameter of the inhibition zone (DIZ) (Klebsiella pneumoniae [17]): 8.5 mm; diameter of the inhibition zone (DIZ) (Bacillus subtilis [18]): 11.4 mm; diameter of the inhibition zone (DIZ) (Vibrio parahaemolyticus [20]): 8 mm; diameter of the inhibition zone (DIZ) (Vibrio cholerae [27]): 10.2 mm
COC(=O)c1c(C(=O)OC)c2ccccn2c1C(=O)c1ccccc1 | 500 (≈ 1480 µM) | – | > 500 | – | > 500 | – | > 500 | – | – | > 500 | > 500 | – | – | > 500 | > 500 | > 500 | > 500 | > 500 | > 500 | > 500 | –
COC(=O)c1c(C(=O)OC)c2ccc3ccccc3n2c1C(=O)c1ccccc1 | > 500 | 11.5 mm | 64 (≈ 165 µM) | inactive | 500 (≈ 1290 µM) | inactive | > 500 | inactive | 12.1 | 500 (≈ 1290 µM) | > 500 | inactive | 12 mm | 500 (≈ 1290 µM) | 16 (≈ 41.3 µM) | 128 (≈ 330 µM) | 64 (≈ 165 µM) | > 500 | 500 (≈ 1290 µM) | 32 (≈ 82.6 µM) | Activity (Pseudomonas aeruginosa [28]): Active; Activity (Staphylococcus aureus [29]): Active; diameter of the inhibition zone (DIZ) (Salmonella typhi [12]): 7.5 mm; Activity (Escherichia coli [30]): Active; diameter of the inhibition zone (DIZ) (Micrococcus luteus [15]): inactive; diameter of the inhibition zone (DIZ) (Vibrio cholerae [16]): inactive; diameter of the inhibition zone (DIZ) (Klebsiella pneumoniae [17]): 10 mm; diameter of the inhibition zone (DIZ) (Bacillus subtilis [18]): 10.2 mm; diameter of the inhibition zone (DIZ) (Vibrio parahaemolyticus [20]): inactive; Activity (Vibrio cholerae [31]): Active; Activity (Bacillus subtilis [32]): Active; Activity (Shigella dysenteriae [33]): Active; diameter of the inhibition zone (DIZ) (Vibrio cholerae [27]): inactive
COC(=O)c1cc(C(=O)c2ccccc2)n2ccc3ccccc3c12 | 128 (≈ 389 µM) | – | 256 (≈ 777 µM) | – | 128 (≈ 389 µM) | – | > 500 | – | – | 256 (≈ 777 µM) | 256 (≈ 777 µM) | – | – | 500 (≈ 1520 µM) | 256 (≈ 777 µM) | 256 (≈ 777 µM) | 256 (≈ 777 µM) | 500 (≈ 1520 µM) | 128 (≈ 389 µM) | 256 (≈ 777 µM) | –
CC1(C)S[C@@H]2[C@H](NC(=O)[C@H](N)c3ccc(O)cc3)C(=O)N2[C@H]1C(=O)O [AMOXICILLIN] | 256 (≈ 701 µM) | – | 128 (≈ 350 µM) | – | 0.5 (≈ 1.37 µM) | – | 0.5 (≈ 1.37 µM) | – | – | 256 (≈ 701 µM) | 256 (≈ 701 µM) | – | – | > 1000 | 64 (≈ 175 µM) | 128 (≈ 350 µM) | 0.25 (≈ 0.684 µM) | 0.5 (≈ 1.37 µM) | 128 (≈ 350 µM) | 0.5 (≈ 1.37 µM) | –
